Experiment [1] addresses Protein arginine N-methyltransferase 8 (Homo sapiens, UniProt Q9NR22). As to the kind of experiment: Inhibition of PRMT8 (unknown origin).
Experiment [2] deals with Protein arginine N-methyltransferase 6 (Homo sapiens, UniProt Q96LA8). Briefly: Inhibition of PRMT6 (unknown origin).
The target of experiment [3] is T1, Histone-arginine methyltransferase CARM1 (Homo sapiens, UniProt Q86X55).
T1 sequence (Q86X55 whole entry): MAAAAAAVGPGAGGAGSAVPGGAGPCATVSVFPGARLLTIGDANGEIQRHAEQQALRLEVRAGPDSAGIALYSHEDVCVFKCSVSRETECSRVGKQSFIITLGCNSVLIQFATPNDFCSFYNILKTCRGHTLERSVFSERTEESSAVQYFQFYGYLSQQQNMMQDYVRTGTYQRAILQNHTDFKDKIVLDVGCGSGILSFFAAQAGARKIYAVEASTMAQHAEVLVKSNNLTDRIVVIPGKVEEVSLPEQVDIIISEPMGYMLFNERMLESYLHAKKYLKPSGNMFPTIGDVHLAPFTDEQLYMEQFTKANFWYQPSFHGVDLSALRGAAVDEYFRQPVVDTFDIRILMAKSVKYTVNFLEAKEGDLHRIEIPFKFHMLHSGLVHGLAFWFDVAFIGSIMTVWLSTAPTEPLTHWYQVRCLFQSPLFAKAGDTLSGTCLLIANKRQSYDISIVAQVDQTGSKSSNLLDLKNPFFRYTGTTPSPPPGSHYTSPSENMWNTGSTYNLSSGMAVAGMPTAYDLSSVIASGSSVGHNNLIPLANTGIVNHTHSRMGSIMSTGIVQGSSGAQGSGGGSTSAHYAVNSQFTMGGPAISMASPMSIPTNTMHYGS
Briefly: Inhibition of full-length Halo-tagged human CARM1 (1 to 608 residues) expressed in 293-F cells using [3H]-SAM and biotinylated histone peptides by scintillation proximity based radiometric assay. Type of experiment: cell-based. In general terms: SPA uses beads or plates that emit light when radiolabelled molecules are held near them.

In experiment [4] the target is T2, Histone-arginine methyltransferase CARM1 (Homo sapiens) (UniProt Q86X55).
T2 sequence (whole entry): T1 sequence (Q86X55 whole entry)
As to the kind of experiment: Inhibition of full-length Halo-tagged human CARM1 (1 to 608 residues) expressed in 293-F cells at 50 uM using [3H]-SAM and biotinylated histone peptides by scintillation proximity based radiometric assay. It counts as cell-based. In outline:
(§1)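 Radiometric scintillation proximity assay. Tag-cleaved full-length human CARM1 (1–608) at 25 nM, with 0.7 μM C-terminally biotinylated H3 1–25 peptide and 1.9 μM [3H]-SAM in 20 mM bicine pH 8.5. Transfer of tritiated methyl to the peptide counted as cpm. Single compound concentration per line.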

Experiment [5] concerns the target T2, Histone-arginine methyltransferase CARM1 (Homo sapiens). Briefly: Inhibition of full-length Halo-tagged human CARM1 (1 to 608 residues) expressed in 293-F cells at 10 uM using [3H]-SAM and biotinylated histone peptides by scintillation proximity based radiometric assay. Type of experiment: cell-based. Summed up: as §1
The target of experiment [6] is Protein arginine N-methyltransferase 1 (Homo sapiens, UniProt Q99873). Briefly: Inhibition of PRMT1 (unknown origin).
For experiment [7], the target named is Protein arginine N-methyltransferase 3 (Homo sapiens, UniProt O60678). Briefly: Inhibition of PRMT3 (unknown origin).
Experiment [8] deals with T2, Histone-arginine methyltransferase CARM1 (Homo sapiens). Briefly: Inhibition of CARM1 in HEK293 cells assessed as reduction in BAF155 methylation at 1 uM incubated for 48 hrs by SDS-PAGE and immunoblotting. For orientation: Immunoblotting shows a protein as a band on a membrane.
A short description of experiment [9]: Selectivity index, ratio of IC50 for RMT6 (unknown origin) to IC50 for full-length Halo-tagged human CARM1 (1 to 608 residues) expressed in 293-F cells. Type of experiment: cell-based.
Experiment [10] deals with T2, Histone-arginine methyltransferase CARM1 (Homo sapiens). As to the kind of experiment: Non-competitive inhibition of full-length Halo-tagged human CARM1 (1 to 608 residues) expressed in 293-F cells using [3H]-SAM and increasing biotinylated histone peptides by scintillation proximity based radiometric assay. Type of experiment: cell-based.
For experiment [11] the target is unchanged. As to the kind of experiment: Inhibition of CARM1 in HEK293 cells assessed as reduction in BAF155 methylation at 10 uM incubated for 48 hrs by SDS-PAGE and immunoblotting.
For experiment [12] the target is unchanged. As to the kind of experiment: Non-competitive inhibition of full-length Halo-tagged human CARM1 (1 to 608 residues) expressed in 293-F cells using increasing [3H]-SAM and biotinylated histone peptides by scintillation proximity based radiometric assay. It counts as cell-based.
In experiment [13] the target is Protein arginine N-methyltransferase 5 (Homo sapiens, UniProt O14744). Briefly: Inhibition of PRMT5 (unknown origin).
In experiment [14] the target is T3, Protein arginine N-methyltransferase 7 (Homo sapiens, UniProt Q9NVM4).
T3 sequence (Q9NVM4 whole entry): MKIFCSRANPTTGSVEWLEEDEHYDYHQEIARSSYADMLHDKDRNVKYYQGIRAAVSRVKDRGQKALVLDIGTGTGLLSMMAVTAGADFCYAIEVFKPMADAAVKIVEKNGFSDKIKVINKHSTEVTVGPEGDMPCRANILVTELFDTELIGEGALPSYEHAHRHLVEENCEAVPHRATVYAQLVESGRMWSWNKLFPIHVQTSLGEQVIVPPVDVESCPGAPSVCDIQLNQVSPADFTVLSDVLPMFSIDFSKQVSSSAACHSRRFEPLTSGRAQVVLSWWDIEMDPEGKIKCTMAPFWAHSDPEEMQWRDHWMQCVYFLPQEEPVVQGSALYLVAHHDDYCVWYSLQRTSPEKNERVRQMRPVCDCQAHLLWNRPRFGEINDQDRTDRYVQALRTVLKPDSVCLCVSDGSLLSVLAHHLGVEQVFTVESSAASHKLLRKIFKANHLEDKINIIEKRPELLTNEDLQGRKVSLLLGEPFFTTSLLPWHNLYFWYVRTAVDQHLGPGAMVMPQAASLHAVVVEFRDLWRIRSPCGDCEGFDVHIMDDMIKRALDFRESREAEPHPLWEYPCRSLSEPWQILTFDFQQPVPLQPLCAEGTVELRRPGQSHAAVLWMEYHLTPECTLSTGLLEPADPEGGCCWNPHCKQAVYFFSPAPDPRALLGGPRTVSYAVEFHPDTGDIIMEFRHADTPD
As to the kind of experiment: Inhibition of PRMT7 (unknown origin).

Experiment [15] deals with T1, Histone-arginine methyltransferase CARM1. Briefly: Binding affinity to full-length Halo-tagged human CARM1 (1 to 608 residues) expressed in 293-F cells by surface plasmon resonance assay. Summed up: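 About 4500 RU of CARM1 amine-coupled to a CM5 chip, blank cell used for reference subtraction. Compounds serially diluted in DMSO, then into HBS-EP buffer at 5% DMSO final. Contact time 30 s at 75 μL/min.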
In general terms: In SPR one partner is held on a chip, and binding of the other changes the refractive index at the surface.

Experiment [16] has as its target T2, Histone-arginine methyltransferase CARM1 (Homo sapiens). Briefly: Binding affinity to full-length Halo-tagged human CARM1 (1 to 608 residues) expressed in 293-F cells assessed as change in melting temperature by Sypro orange dye based differential scanning fluorimetry. It counts as cell-based.
Experiment [17] shares this target. Briefly: Binding affinity to full-length Halo-tagged human CARM1 (1 to 608 residues) expressed in 293-F cells assessed as change in aggregation temperature in presence of SAM by differential static light scattering. It counts as cell-based. Summed up: (§2)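 Full-length human CARM1 (residues 1–608) expressed as a HaloTag fusion in FreeStyle 293-F cells, HaloTag-purified, tag removed with TEV. Heated from 30 to 80 °C at 1 °C/min; aggregation temperature shift read by static light scattering.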

Experiment [18] shares this target. As to the kind of experiment: Binding affinity to full-length Halo-tagged human CARM1 (1 to 608 residues) expressed in 293-F cells assessed as change in aggregation temperature by differential static light scattering. Type of experiment: cell-based. Summed up:
as §2

The target is the same in experiment [19]. Briefly: Binding affinity to full-length Halo-tagged human CARM1 (1 to 608 residues) expressed in 293-F cells assessed as change in melting temperature in presencee of SAM by Sypro orange dye based differential scanning fluorimetry. It counts as cell-based.

The values below come from ChEMBL document CHEMBL4425140, “Discovery of a Potent and Selective Coactivator Associated Arginine Methyltransferase 1 (CARM1) Inhibitor by Virtual Screening” (J Med Chem, 2016).

SMILES strings stand for the structures. Activity calls are given as the source filed them. The calls are words filed in the database; no cut-off is given here. A value given as a limit tells only on which side of the number the result lay.

Chain of Protein arginine N-methyltransferase 6 (Q96LA8 whole entry): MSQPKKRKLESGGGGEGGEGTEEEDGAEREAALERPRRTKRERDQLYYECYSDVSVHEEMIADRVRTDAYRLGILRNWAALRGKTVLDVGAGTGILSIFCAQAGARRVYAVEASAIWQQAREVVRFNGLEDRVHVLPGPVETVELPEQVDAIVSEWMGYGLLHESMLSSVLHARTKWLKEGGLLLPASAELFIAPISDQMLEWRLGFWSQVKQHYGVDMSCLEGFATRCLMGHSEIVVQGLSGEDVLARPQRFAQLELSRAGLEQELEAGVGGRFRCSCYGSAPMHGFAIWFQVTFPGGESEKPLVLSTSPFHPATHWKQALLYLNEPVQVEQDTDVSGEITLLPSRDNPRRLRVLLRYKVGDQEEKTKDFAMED
Chain of Protein arginine N-methyltransferase 8 (Q9NR22 whole entry): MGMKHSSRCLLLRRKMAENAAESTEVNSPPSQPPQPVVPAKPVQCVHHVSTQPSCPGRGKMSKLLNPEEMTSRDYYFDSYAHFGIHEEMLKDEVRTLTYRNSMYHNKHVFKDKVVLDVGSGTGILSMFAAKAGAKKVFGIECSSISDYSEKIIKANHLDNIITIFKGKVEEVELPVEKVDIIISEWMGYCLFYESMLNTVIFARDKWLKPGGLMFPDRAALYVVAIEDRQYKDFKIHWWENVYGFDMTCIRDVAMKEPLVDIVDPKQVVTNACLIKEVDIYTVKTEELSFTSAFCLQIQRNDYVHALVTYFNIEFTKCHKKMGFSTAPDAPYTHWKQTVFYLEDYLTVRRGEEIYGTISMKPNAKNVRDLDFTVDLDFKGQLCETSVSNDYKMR
Chain of Protein arginine N-methyltransferase 5 (O14744 whole entry): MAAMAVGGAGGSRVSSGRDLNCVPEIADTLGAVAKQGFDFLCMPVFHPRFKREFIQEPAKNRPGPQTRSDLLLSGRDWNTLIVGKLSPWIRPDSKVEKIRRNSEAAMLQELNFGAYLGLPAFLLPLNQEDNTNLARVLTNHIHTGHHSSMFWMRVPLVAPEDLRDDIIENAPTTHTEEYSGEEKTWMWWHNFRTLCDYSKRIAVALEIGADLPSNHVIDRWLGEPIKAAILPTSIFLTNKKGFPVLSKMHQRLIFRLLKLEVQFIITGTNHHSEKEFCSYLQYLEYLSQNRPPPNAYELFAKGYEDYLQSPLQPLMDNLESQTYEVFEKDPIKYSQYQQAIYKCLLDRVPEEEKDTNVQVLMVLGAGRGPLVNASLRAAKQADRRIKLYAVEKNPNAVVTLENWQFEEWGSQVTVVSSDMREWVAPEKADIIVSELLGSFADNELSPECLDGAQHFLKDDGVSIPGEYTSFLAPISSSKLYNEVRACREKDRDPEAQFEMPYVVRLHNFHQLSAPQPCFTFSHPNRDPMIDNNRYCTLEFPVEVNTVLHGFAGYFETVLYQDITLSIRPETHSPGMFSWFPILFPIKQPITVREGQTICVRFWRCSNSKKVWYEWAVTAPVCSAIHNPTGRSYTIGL
Chain of Protein arginine N-methyltransferase 3 (O60678 whole entry): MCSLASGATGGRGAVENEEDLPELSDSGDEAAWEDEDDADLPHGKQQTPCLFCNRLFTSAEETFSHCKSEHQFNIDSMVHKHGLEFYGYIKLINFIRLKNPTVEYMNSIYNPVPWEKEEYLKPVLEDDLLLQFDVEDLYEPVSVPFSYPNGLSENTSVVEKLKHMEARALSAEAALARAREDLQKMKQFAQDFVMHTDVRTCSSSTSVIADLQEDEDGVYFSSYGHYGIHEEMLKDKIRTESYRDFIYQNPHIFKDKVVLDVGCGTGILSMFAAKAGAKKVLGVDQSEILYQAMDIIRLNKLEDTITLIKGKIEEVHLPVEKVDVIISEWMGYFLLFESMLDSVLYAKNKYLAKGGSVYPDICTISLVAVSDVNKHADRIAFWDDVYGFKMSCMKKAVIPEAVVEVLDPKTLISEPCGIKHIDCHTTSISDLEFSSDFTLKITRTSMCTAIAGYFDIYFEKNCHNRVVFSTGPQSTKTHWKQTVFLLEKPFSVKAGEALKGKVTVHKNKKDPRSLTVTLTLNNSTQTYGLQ
Chain of Protein arginine N-methyltransferase 1 (Q99873 whole entry): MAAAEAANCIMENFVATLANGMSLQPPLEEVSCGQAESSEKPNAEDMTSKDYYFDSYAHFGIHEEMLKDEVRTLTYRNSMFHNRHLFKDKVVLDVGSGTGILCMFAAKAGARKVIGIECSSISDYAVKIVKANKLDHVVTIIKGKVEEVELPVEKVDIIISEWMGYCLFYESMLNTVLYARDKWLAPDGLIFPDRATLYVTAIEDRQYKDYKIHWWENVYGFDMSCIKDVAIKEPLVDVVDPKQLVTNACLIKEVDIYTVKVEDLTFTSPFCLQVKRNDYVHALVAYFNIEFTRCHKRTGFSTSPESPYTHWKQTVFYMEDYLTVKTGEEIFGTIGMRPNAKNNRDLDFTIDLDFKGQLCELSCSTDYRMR

One may read the IC50 as the concentration that inhibits the measured activity by half. `CCC(c1ccc(OC)cc1)N(C)CCN` (configuration not stated): the IC50 result in [1] was “Not Active”; in [2] (read-out: IC50) it was above 25 µM; in experiment [3], “Not Active”.

Consider `CC(N)C(=O)NCc1ccccc1` (configuration not stated), for which the IC50 result in experiment [1] is “Not Active”; in experiment [2] it was “Not Active”; in [3] (read-out: IC50), above 20 µM. Also, the inhibition entry in experiment [4] and in [5] was “Active” throughout.

For the molecule `C[C@@H](N)C(=O)NCc1cccnc1Oc1ccc(F)cc1F`, the IC50 result in experiment [2] is “Not Active”; in [3] (read-out: IC50), above 40 µM.

As for `CN(CCN)Cc1ccccc1`, the IC50 worked out at 6 µM in [1] (read-out: IC50), 2.5 µM in experiment [2] (read-out: IC50) and 7.5 µM in experiment [3] (read-out: IC50). Moreover, the inhibition result in experiment [4] and in [5] was “Active” throughout.

`CNCCNC1CCN(c2cccc(-c3ccnc(C)n3)c2)CC1`: the IC50 in [1] (read-out: IC50) worked out at 26 µM; in experiment [2] (read-out: IC50), 8.9 µM; in experiment [3] (read-out: IC50), 11.1 µM. Also, the inhibition result in [4] and in experiment [5] was “Active” each time.

In the case of `CC(C)(N)C(=O)NCc1cccnc1Oc1ccc(F)cc1F`, the IC50 entry in experiment [2] and in [3] was “Not Active” throughout.

On to `Cc1cc(C)cc(Oc2ccc(CNC(=O)[C@H](C)N)cc2C)c1`, for which the IC50 is above 100 µM in experiment [6]; above 100 µM in experiment [7]; above 50 µM in experiment [1] (read-out: IC50); 5.2 µM in experiment [2] (read-out: IC50); above 100 µM in experiment [13]; 0.05 µM in experiment [3] (read-out: IC50). The molecule further came in with an IC50 in [14] above 100 µM. Moreover, the inhibition result in experiment [8] and in experiment [11] was “inactive” in each case. In addition, the Ratio IC50 in experiment [9] was above 100. Besides, the inhibition result in [10] and in experiment [12] was “Active” in each case.

Turning to `CNCCN1CCC(OCc2ccccc2)CC1`, in [11], the inhibition entry is “Active”.

For `Cc1cc(C)n(-c2ccc(CNC(=O)C(C)N)cc2)n1` (configuration not stated), the IC50 entry in experiment [2] and in [3] was “Not Active” throughout.

`CC(Cc1c[nH]c2ccccc12)NC(=O)CN` (configuration not stated): the IC50 result in [1] was “Not Active”; in experiment [2] it was “Not Active”; in experiment [3] (read-out: IC50), above 65 µM. Besides, the inhibition entry in [4] and in [5] was “Active” throughout.

On to `CNCCN1CCCC1`, for which the IC50 came to 10 µM in [1] (read-out: IC50), 1.9 µM in experiment [2] (read-out: IC50) and 3.1 µM in experiment [3] (read-out: IC50). The inhibition result in experiment [4] and in experiment [5] was “Active” each time.

As for `C[C@H](N)C(=O)NCc1cccnc1N(C)Cc1ccccc1`, the IC50 entry in experiment [1] is “Not Active”; in experiment [2] it was “Not Active”; in experiment [3] (read-out: IC50), above 30 µM. The inhibition result in [4] and in experiment [5] was “Active” each time.

The term Kd denotes the constant that tells how readily two partners part at equilibrium. Take `Cc1cc(OCCNCCN)ccc1C(C)C`: the IC50 entry in experiment [1] was “Not Active”; in experiment [2], “Not Active”; in experiment [3] (read-out: IC50), 16.6 µM. For the same molecule, the Kd entry in [15] was “Not Active”.

In the case of `NCC(=O)NCCc1ccccc1`, the IC50 result in experiment [1] is “Not Active”; in experiment [2], “Not Active”; in experiment [3] (read-out: IC50), 20.5 µM. The Kd entry in experiment [15] is “Not Active”.

As to `NCCN1CCC(c2nnc(Cn3ccnc3)n2C2CC2)CC1`, the IC50 result was “Not Active” in [1], “Not Active” in experiment [2] and above 50 µM in experiment [3] (read-out: IC50). For the same molecule, the inhibition entry in experiment [4] and in experiment [5] was “Active” each time.

In the case of `NC1(C(=O)NCc2cccnc2Oc2ccc(F)cc2F)CC1`, the IC50 result in experiment [2] and in [3] was “Not Active” throughout.

For the molecule `CN[C@@H](C)C(=O)NCc1cccnc1Oc1ccc(F)cc1F`, the IC50 entry in [2] and in experiment [3] was “Not Active” each time.

For `CNCC(=O)NCc1cccnc1Oc1ccc(F)cc1F`, the IC50 entry in experiment [2] and in experiment [3] was “Not Active” in each case.

Take `NCC(=O)NCc1cccnc1Oc1ccc(F)cc1F`: in experiment [2], the IC50 entry is “Not Active”.

For orientation: ΔTm means the change in melting temperature against a reference sample. `C[C@H](N)C(=O)NCc1cccnc1Oc1ccc(F)cc1F`: the ΔTm worked out at 2.1 °C in experiment [16] and 1.9 °C in experiment [18]. The outcome in experiment [17] and in experiment [19] was Active. Further, the IC50 entry in [1] was “Not Active”; in experiment [2] (read-out: IC50) it was 14 µM; in experiment [3] (read-out: IC50), 1.9 µM. The inhibition result in experiment [4] and in experiment [5] was “Active” each time. In experiment [15] (read-out: Kd), the Kd was found to be 9 µM.
